Compound activity: PubChem BioAssay, Broad Institute
EWS-Fli inh: inhibitors of EWS/Fli oncoprotein transcriptional activity. inhibition, % at 12.6 µM. A673 NR0B1-luciferase reporter, viability-normalised. actives 0.67% (n = 350,000);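 active = mean inhibition of at least 50% after viability correction, with every replicate also passing that limit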;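 also: firefly luciferase signal divided by Alamar Blue viability fluorescence both relative to DMSO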
XiGFP reactiv: X-chromosome reactivation activator | XiGFP mouse fibroblasts, % GFP-positive cells imaging, 3 d; cells co-treated with 5-aza-dC sensitizer; scaled so ellipticine positive control = 100% | activation, % at 7.58 µM | actives 0.055% (n = 360,000) | AID 743238;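 active = mean normalized replicate activation at least 10% and every replicate at or above 10%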;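 also: 0% = median of on-plate neutral control wells and 100% = ellipticine 6 µM median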
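material = 68-5-11 XiGFP fibroblast line | medium = DMEM plus 5-aza-dC sensitizer | schedule = 3 days compound exposure | benchmarks = positive control ellipticine, 6 µM final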
PAX8 reporter: PAX8 transcriptional activity inhibition. RMG-I TPO-luciferase reporter, SteadyGlo, 24 h. inhibition, % at 12.6 µM. actives 1.2% (n = 360,000). AID 652154;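 active = mean replicate inhibition at least 60% with every replicate also reaching 60%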;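 also: luciferase light reporting Pax8 driven TPO promoter activity; plate controls were median of neutral control wells for no effect and mitoxantrone controls for full effect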
AF4-AF9 inh: MLL-AF4/AF9 protein interaction inhibition | P42568 | inhibition, % at 10 µM | actives 0.47% (n = 350,000) | AlphaScreen, biotin-AF4 peptide binding to FLAG-AF9 | AID 651704;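 active = every replicate reaching a set inhibition limit, whatever the replicate mean, cut at about 25% in these data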;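 also: 0% = plate neutral control median and 100% = total signal loss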
Target sequence (P42568 whole entry, looked up): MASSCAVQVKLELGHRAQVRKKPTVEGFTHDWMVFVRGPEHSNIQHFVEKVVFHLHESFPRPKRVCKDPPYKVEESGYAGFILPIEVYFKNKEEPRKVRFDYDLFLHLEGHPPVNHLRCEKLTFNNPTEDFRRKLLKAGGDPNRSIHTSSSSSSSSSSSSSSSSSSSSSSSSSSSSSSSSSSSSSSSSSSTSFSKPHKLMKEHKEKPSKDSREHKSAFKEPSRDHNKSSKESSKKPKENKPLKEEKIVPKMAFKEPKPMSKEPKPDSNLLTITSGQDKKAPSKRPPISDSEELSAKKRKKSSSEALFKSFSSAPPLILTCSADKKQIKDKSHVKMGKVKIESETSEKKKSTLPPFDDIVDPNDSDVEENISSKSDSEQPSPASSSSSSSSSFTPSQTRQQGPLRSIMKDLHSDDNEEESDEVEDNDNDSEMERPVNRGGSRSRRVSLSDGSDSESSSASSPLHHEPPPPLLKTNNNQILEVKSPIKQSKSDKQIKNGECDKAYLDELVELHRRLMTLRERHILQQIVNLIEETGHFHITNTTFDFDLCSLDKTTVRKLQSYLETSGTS
GSIS activator: GLuc luminescence reporter in INS-1E cells, primary screen for activators of glucose-dependent secretion of insulin. INS-1E GLuc reporter insulin secretion, 2-3 h. activation, % at 16.6 µM. actives 0.61% (n = 370,000);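 active = lowest replicate activation of at least 40%, so every replicate reaches that level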;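 also: 0% = median of neutral control wells and 100% = median of IBMX positive control wells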
PGC1a acetyl inh: modulators of PGC1a acetylation. U2OS PGC1a acetylation, AlphaScreen anti-acetyl-lysine; with virally co-expressed GCN5 acetyltransferase. inhibition, % at 15.6 µM. actives 0.17% (n = 350,000). AID 651687;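 active = every replicate shows inhibition of at least 40%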;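 also: 0% = neutral control wells and 100% = positive control wells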
Starred values were filed as active, the others as inactive. Most compounds without a hit are left out; they make up all but 2.1% or so of the library.

How did C[C@@H]1CCCCO[C@@H](CN(C)S(=O)(=O)c2ccccc2)[C@@H](C)CN([C@@H](C)CO)C(=O)c2cc(NC(=O)Nc3ccc(F)cc3)ccc2O1 do in these assays?
EWS-Fli inh: 6; XiGFP reactiv: 0; PAX8 reporter: 5; AF4-AF9 inh: 2; GSIS activator: 6; PGC1a acetyl inh: 1

Results for CC(NCC(O)COCCC12CC3CC(CC(C3)C1)C2)c1ccccc1 (centres undefined) ?
EWS-Fli inh: 49; XiGFP reactiv: 1; PAX8 reporter: inconclusive; AF4-AF9 inh: 9; GSIS activator: 167*

What do the screens show for `CCn1nnc(NC(=O)c2sc3ccccc3c2Cl)n1`?
GSIS activator: 43*; PGC1a acetyl inh: -10

Results for C/C=C/c1ccc([C@@H]2[C@H](CO)N(C(=O)CN(C)C)C23CN(C(=O)C2CCCCC2)C3)cc1 ?
EWS-Fli inh: 12; XiGFP reactiv: 0; PAX8 reporter: -1; AF4-AF9 inh: 1; GSIS activator: 18; PGC1a acetyl inh: -6

What do the screens show for `Cc1cc(=O)[nH]c2nnc(SCC(=O)N3CC(C)OC(C)C3)n12` (centres undefined)?
EWS-Fli inh: 5; XiGFP reactiv: 0; PAX8 reporter: 12; AF4-AF9 inh: 0; GSIS activator: 3; PGC1a acetyl inh: 12

How did COc1ccc2nc(C)cc(Nc3ccc(C)cc3)c2c1 do in these assays?
EWS-Fli inh: -17; XiGFP reactiv: 0; PAX8 reporter: -5; AF4-AF9 inh: 1; GSIS activator: 7; PGC1a acetyl inh: 0

What do the screens show for `O=C1C(Cl)=C(Nc2ccc(O)cc2)C(=O)c2ccccc21`?
EWS-Fli inh: 57*; XiGFP reactiv: 0; PAX8 reporter: 49; AF4-AF9 inh: 21; GSIS activator: 14

How did C[C@@H]1CN([C@H](C)CO)C(=O)Cc2cc(NC(=O)C3CC3)ccc2O[C@@H]1CN(C)CC1CC1 do in these assays?
EWS-Fli inh: 1; XiGFP reactiv: 0; PAX8 reporter: -24; AF4-AF9 inh: -4; GSIS activator: 11

How did O=C(Nc1cccc(S(=O)(=O)N2CCCC2)c1)c1cccc(S(=O)(=O)N2CCOCC2)c1 do in these assays?
EWS-Fli inh: 10; XiGFP reactiv: 0; PAX8 reporter: 15; AF4-AF9 inh: 26*; GSIS activator: -3; PGC1a acetyl inh: -17

How did Cc1cccc(S(=O)(=O)N2CC[C@@H]3[C@H](CO)N(C)c4ccc(-c5ccc(C#N)cc5)cc4[C@@H]32)c1 do in these assays?
EWS-Fli inh: 5; XiGFP reactiv: 0; PAX8 reporter: 89*; AF4-AF9 inh: -5; GSIS activator: 10; PGC1a acetyl inh: -10

Results for Cc1ccc(S(=O)(=O)Nc2ccc3c(c2)C(=O)N([C@@H](C)CO)C[C@@H](C)[C@H](CN(C)S(=O)(=O)c2ccc(Cl)cc2)OCCCC[C@@H](C)O3)cc1 ?
EWS-Fli inh: 11; XiGFP reactiv: 0; PAX8 reporter: 84*; GSIS activator: -6; PGC1a acetyl inh: -9

Results for C/C=C/c1ccc2c(c1)O[C@H](CN(C)CC1CC1)[C@H](C)CN([C@H](C)CO)S2(=O)=O ?
EWS-Fli inh: -3; XiGFP reactiv: 0; GSIS activator: 2; PGC1a acetyl inh: 6

How did Cc1ccc(NS(=O)(=O)c2ccc3c(c2)oc(=O)n3C)cc1 do in these assays?
EWS-Fli inh: 12; XiGFP reactiv: 0; PAX8 reporter: 14; AF4-AF9 inh: 3; GSIS activator: -10

How did COc1ccc(CCNC(=O)CCn2c(=O)c3cccn3c3cccnc32)cc1OC do in these assays?
XiGFP reactiv: 0; PAX8 reporter: -1; AF4-AF9 inh: 1; GSIS activator: 65*; PGC1a acetyl inh: -6

Results for O=C(NCCc1ccccc1)c1cc(-c2ccccc2)c(N2CCOCC2)s1 ?
EWS-Fli inh: 2; XiGFP reactiv: 0; PAX8 reporter: 16; AF4-AF9 inh: 0; GSIS activator: -28; PGC1a acetyl inh: -16

What do the screens show for `C[C@H]1CN([C@@H](C)CO)S(=O)(=O)c2ccc(C#CC3CCCCC3)cc2O[C@@H]1CN(C)Cc1cccnc1`?
EWS-Fli inh: 35; AF4-AF9 inh: 7; PGC1a acetyl inh: 64*

How did C[C@H](CO)N1C[C@H](C)[C@@H](CN(C)S(=O)(=O)c2ccc(Cl)cc2)OCCCC[C@H](C)Oc2ccc(NS(=O)(=O)c3ccc(F)cc3)cc2C1=O do in these assays?
EWS-Fli inh: -1; XiGFP reactiv: 0; PAX8 reporter: 84*; AF4-AF9 inh: -3; GSIS activator: -1; PGC1a acetyl inh: 2
